A selection: hits, their analogues and other compounds. The true share with any hit is near 3%.
GASC-1 inh: blocks human GASC-1 demethylase activity | 330,000 compounds, 0.069% hits | inhibition, % at 2.35 µM | AID 2099 | Q9H3R0 | GST-JMJD2C(1-420) H3K9me3 demethylation, DELFIA europium;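 active = more than half of a compound's replicate wells show inhibition beyond 50%, single wells judged on their own value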;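 note: signal counts dimethyl H3K9 product captured on neutravidin plate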
aDG glyco up: alpha-DG glycosylation activation; activation, % at 10 µM; Pro5-aDG cells, alpha-DG glycosylation AlphaScreen (IIH6); 0% Pro5, 100% B10-LARGE cell signal; AID 624168; 360,000 compounds, 0.22% hits;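 active = activation of at least 8% versus controls, or a plate z-score of at least 8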;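 note: Pro5 are CHO cells carrying HIG-tagged alpha-DG that lacks glycosylation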
NPR2 activator: GC-B (human) receptor activation; P20594; HEK293-GC-B cells, CNP EC30, cGMP TR-FRET; 0% at EC30 CNP, 100% saturating CNP; activation, % at 10 µM; 370,000 compounds, 0.11% hits;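 active = activation at 10 µM reaching about 35% in either raw or pattern-adjusted values, limit read from the data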
Target sequence (P20594 whole entry, looked up): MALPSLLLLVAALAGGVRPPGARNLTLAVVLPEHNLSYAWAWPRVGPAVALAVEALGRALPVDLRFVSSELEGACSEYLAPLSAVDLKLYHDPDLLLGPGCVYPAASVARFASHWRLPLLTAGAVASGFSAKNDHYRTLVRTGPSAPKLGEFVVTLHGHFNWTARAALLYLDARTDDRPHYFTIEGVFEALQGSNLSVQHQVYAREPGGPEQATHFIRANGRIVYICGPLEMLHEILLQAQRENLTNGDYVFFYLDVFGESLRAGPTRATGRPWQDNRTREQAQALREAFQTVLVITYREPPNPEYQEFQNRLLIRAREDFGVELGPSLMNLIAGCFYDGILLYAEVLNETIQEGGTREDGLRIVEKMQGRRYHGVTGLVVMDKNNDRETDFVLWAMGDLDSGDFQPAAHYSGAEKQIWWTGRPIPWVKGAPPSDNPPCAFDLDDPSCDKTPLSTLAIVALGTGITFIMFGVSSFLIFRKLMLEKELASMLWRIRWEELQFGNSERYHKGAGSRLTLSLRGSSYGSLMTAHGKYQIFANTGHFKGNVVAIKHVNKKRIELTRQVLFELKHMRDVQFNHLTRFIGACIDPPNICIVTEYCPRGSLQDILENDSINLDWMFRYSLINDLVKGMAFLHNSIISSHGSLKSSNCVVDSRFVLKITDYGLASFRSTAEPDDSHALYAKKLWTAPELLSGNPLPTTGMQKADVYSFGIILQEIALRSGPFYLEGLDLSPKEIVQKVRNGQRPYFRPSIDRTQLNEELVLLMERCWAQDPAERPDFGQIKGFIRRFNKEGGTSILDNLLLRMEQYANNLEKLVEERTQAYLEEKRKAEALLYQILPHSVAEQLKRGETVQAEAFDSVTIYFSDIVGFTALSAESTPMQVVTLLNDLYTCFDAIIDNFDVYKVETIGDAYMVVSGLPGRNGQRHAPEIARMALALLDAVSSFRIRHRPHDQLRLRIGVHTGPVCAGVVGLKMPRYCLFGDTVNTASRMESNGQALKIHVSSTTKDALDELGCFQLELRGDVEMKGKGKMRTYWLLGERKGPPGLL
NR3A LBD binder: modulators (binders) of human NR3A ligand-binding domain. NR3A LBD differential scanning fluorimetry, Tm shift; 0% = protein alone, 100% = glycine-bound protein. Tm shift relative to glycine control, % at 25 µM. 340,000 compounds, 2.5% hits. AID 1259313;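 active = melting temperature shift of at least 10% of the positive control shift, at one fixed dose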
Hep lipid drop: hepatic lipid droplet formation modulation | AML12 mouse hepatocytes, oleate lipid droplets, BODIPY imaging | inhibition, % at 6.5 µM | 240,000 compounds, 0.4% hits;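 active = lipid droplet intensity inhibited by at least 50%, with more than 500 cells counted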
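Test system: AML12 hepatocytes (mouse); reagent: oleate loading, 100 µM; dosing: one dose, 6.5 µM compound; incubation: overnight exposure; signal: fluorescence imaging, 20x objective, two fields per well; read-out basis: % inhibition of corrected integrated BODIPY droplet signal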
NPR1 activator: GC-A (human) enzyme activation; 370,000 compounds, 0.14% hits; activation, % at 10 µM; AID 1671463; HEK293 GC-A cells, cGMP TR-FRET, EC30 ANP; 0% at EC30 ANP, 100% saturating ANP; P16066; in the data active = activation above about 40%
Of the large screens only hits and unclear results are named; the others gave an inactive call.

COc1cc(/C=N/NC(=O)c2ccc(CN3c4cccc5cccc(c45)S3(=O)=O)cc2)cc(OC)c1O	none
CCOC(=O)C1CCN(C(=O)CN2C(=O)c3ccccc3S2(=O)=O)CC1	NR3A LBD binder 18 (no result: Hep lipid drop)
CC(C)CC1NC(=O)N(CC(=O)Nc2ccc(OC(F)F)cc2)C1=O (stereo unspecified)	NR3A LBD binder 27 (no result: GASC-1 inh, Hep lipid drop)
Cc1noc(NS(=O)(=O)c2ccc(NC(=O)C(Cl)(Cl)Cl)cc2)c1C	none
O=C(Cc1cccs1)N/N=C\c1ccccc1	none (no result: GASC-1 inh, aDG glyco up, NR3A LBD binder, Hep lipid drop)
O=[N+]([O-])c1ccc(Nc2ccc3ccccc3c2)nc1	NR3A LBD binder 38
CCN(CC)C1Oc2cc3c(cc2C(c2cc(OC)c(OC)c(OC)c2)C1C)OCO3 (stereo unspecified)	none (no result: GASC-1 inh, Hep lipid drop)
CN(C)S(=O)(=O)c1ccc(NC(=O)c2ccc3ncsc3c2)cc1	NR3A LBD binder 17 (no result: aDG glyco up, NPR2 activator, NPR1 activator)
COC(=O)[C@]12C[C@H](CC(=O)NCCc3ccccc3OC)C(=O)N(Cc3cccc4ccccc34)C1=C[C@H](C1CCCC1)O[C@@H]2C	none (no result: GASC-1 inh, aDG glyco up, NR3A LBD binder, Hep lipid drop)
CCOc1ccc(-n2cc(C(=O)Nc3cccc(C)n3)c3cc(OC)c(OC)cc3c2=O)cc1	NPR2 activator 36 (no result: Hep lipid drop)
COc1ccccc1-c1nnc(SCC(=O)NCc2c(C)c(Cl)cc(C(C)C)c2O)o1	NR3A LBD binder 23
CN(C)CCC(=O)c1ccc(Cl)cc1	NPR1 activator 62 (no result: Hep lipid drop)
CCCCCN(C(=O)Cc1c(C)n(CCCCC)c2ccccc12)c1ccc(Oc2cccnc2)c(C)c1	none (no result: GASC-1 inh, aDG glyco up, NR3A LBD binder, Hep lipid drop)
Cc1cc(C(=O)N/N=C/c2c[nH]c3ccccc23)cs1	NR3A LBD binder 27
COc1cccc(NC(=O)N2CCCC2C(=O)Nc2ccc3c(c2)OCO3)c1 (stereo unspecified)	none
NC1=C(Cl)C(=O)c2ccccc2C1=O	aDG glyco up 22 (no result: GASC-1 inh, Hep lipid drop)
COc1ccc(CC(=O)NNC(=O)COc2ccc(C)cc2)cc1S(=O)(=O)N1CCOCC1	NR3A LBD binder 10.1 (no result: Hep lipid drop)
CSc1nc2ccc(NC(=O)c3ccco3)cc2s1	none
COc1ccc(/C=N/OC(=O)Nc2ccc(Cl)cc2)c(OC)c1	NR3A LBD binder 10
Cc1ccc(S(=O)(=O)N2CCCC2)cc1C(=O)N1CCN(Cc2ccccc2)CC1	none
COc1ccc2c(c1)[C@@H](NC(=O)c1ccncc1)[C@H](C)[C@H]2c1ccccc1	none (no result: GASC-1 inh, aDG glyco up, NR3A LBD binder, Hep lipid drop)
COc1ccc(Cn2c(NC(=O)c3ccccc3)nc(Cc3ccccc3)c2-c2ccccc2)cc1	none (no result: GASC-1 inh, aDG glyco up, NR3A LBD binder, Hep lipid drop)
COc1c(CC=C(C)C)cc(C2CC(=O)c3c(O)cc(O)cc3O2)c(CC=C(C)C)c1O (stereo unspecified)	NR3A LBD binder 22 (no result: aDG glyco up, NPR2 activator, Hep lipid drop, NPR1 activator)
Cc1ccc(C)c(N2CCN(C(=O)CCc3nc(-c4ccc(Br)cc4)no3)CC2)c1	NR3A LBD binder 17.2 (no result: GASC-1 inh, Hep lipid drop)
CCCCCc1ccc(-c2cn(CCc3c[nH]c4ccccc34)nn2)cc1	NR3A LBD binder 18.8
Cc1ccc(S(=O)(=O)N2O[C@@H](c3ccccc3)C[C@H]2CON2C(C)(C)CCCC2(C)C)cc1	none (no result: GASC-1 inh, aDG glyco up, NR3A LBD binder, Hep lipid drop)
CC(C)OC(=O)/C(=C\c1ccc2c(c1)c1ccccc1n2C)NC(=O)c1ccccc1	none (no result: Hep lipid drop)
Nc1nc(Nc2ccc(Cl)cc2Cl)nc(C(F)(F)F)n1	none
COC(=O)CCC(=O)N1CCCC(N2CCN(c3cccc(C(F)(F)F)c3)CC2)C1 (stereo unspecified)	none
O=C(Nc1sc2c(c1-c1nc3ccccc3s1)CCNC2)C(F)(F)F	none (no result: GASC-1 inh, aDG glyco up, NR3A LBD binder, Hep lipid drop)
COc1cccc(C=Nc2ccc(C)c(F)c2)c1O	NR3A LBD binder 13
CC(C)C(NC(=O)CCNC(=O)c1ccc([N+](=O)[O-])cc1)c1nc2ccccc2[nH]1 (stereo unspecified)	none (no result: Hep lipid drop)
CC1(C)CC2CC(C)(CN2C(=O)COC(=O)c2cccc(O)c2)C1 (stereo unspecified)	none (no result: Hep lipid drop)
Oc1ccc(-c2nc3c4c(ncn3n2)-c2ccccc2CC42CCCC2)cc1	NR3A LBD binder 61
O=C(O)c1ccc(Nc2nc(-c3ccc([N+](=O)[O-])cc3)nc3ccccc23)cc1	none
O=C(Nc1ccc(OC(F)(F)F)cc1)c1cc(S(=O)(=O)N2CCCCC2)ccc1N1CCOCC1	none (no result: GASC-1 inh, NR3A LBD binder, Hep lipid drop)
CCCCN1CCS(=O)(=O)N(Cc2ccc(Cl)cc2)C(C(=O)OC)C1 (stereo unspecified)	none (no result: GASC-1 inh, aDG glyco up, NR3A LBD binder, Hep lipid drop)
Cc1ccc(C)c(S(=O)(=O)Nc2cc(SCC(=O)O)c(O)c3ccccc23)c1	aDG glyco up 8.5 (no result: NPR2 activator, NPR1 activator)
CC(C)CCNC(=O)C1(O)c2ccccc2NC(=O)N1c1ccc(Cl)cc1 (stereo unspecified)	none (no result: Hep lipid drop)
COC(=O)/C=C1/SC(=NC(=O)c2cccc([N+](=O)[O-])c2)NC1=O	GASC-1 inh inconclusive, NR3A LBD binder 15
COc1ccc(C)cc1NC(=O)Cc1csc(NC(=O)Nc2ccccc2OC)n1	none (no result: GASC-1 inh, NR3A LBD binder, Hep lipid drop)
N#Cc1ccc(CSc2nc3sc4c(c3c(=O)n2-c2ccc(Br)cc2)CCCC4)cc1	none (no result: GASC-1 inh, aDG glyco up, NR3A LBD binder, Hep lipid drop)
O=S1(=O)N[C@@H](Cc2ccccc2)COc2cc(N3CCCCC3)ccc21	none (no result: GASC-1 inh, aDG glyco up, NR3A LBD binder, Hep lipid drop)
CC(=O)n1cc(/C=N/NC(=O)c2ccc([N+](=O)[O-])cc2)c2ccccc21	NR3A LBD binder 21
Nc1nonc1-n1nnc(C(=O)N/N=C/c2ccoc2)c1CSc1ccc(Cl)cc1	NR3A LBD binder 35
O=c1c2ccccc2nnn1CSc1ccccc1F	NR3A LBD binder 11
COc1ccc(/C=C2/SC(=S)N(CCCC(=O)Nc3ccc(O)cc3)C2=O)cc1	NR3A LBD binder 13
Cc1ccc(S(=O)(=O)N(C)CC(=O)NCCCn2nc(C)cc2C)cc1	NR3A LBD binder 13 (no result: Hep lipid drop)
COc1cccc(/C=N/Nc2nc(Nc3ccc([N+](=O)[O-])cc3)nc(N3CCCC3)n2)c1O	NR3A LBD binder 23
CC(=O)Nc1sc(N/N=C\c2ccc(O)cc2)nc1-c1cccs1	none
Cc1nc(N)sc1C(=O)N/N=C/c1c[nH]c2ccccc12	NR3A LBD binder 24
O=[N+]([O-])c1ccc(NN=Cc2cccc3ccccc23)nc1	NR3A LBD binder 29 (no result: GASC-1 inh, Hep lipid drop)
COc1ccccc1-c1csc(C(C)(NC(C)=O)c2ccccc2)n1 (stereo unspecified)	none (no result: GASC-1 inh, NR3A LBD binder, Hep lipid drop)
CCN(CC)c1ccc(/C=N/NC(=O)c2cccc(S(=O)(=O)Nc3ccccc3OC)c2)c(O)c1	NR3A LBD binder 14
Cc1ccc2c(c1)N(CCC(=O)NCc1ccccn1)C(=O)CO2	NR3A LBD binder 42
COc1ccc(NC(=O)c2ccc(S(=O)(=O)N(C)C)cc2)cc1OC	NR3A LBD binder 20 (no result: Hep lipid drop)
O=C(N/N=C/c1[nH]c2ccccc2c1Cl)c1cccc(Br)c1	NR3A LBD binder 12
COc1cccc(Nc2nc3ccc(OC)cc3s2)c1	NR3A LBD binder 29
